In ChEMBL document CHEMBL1150329, “The discovery of fused pyrrole carboxylic acids as novel, potent D-amino acid oxidase (DAO) inhibitors” (Bioorg Med Chem Lett, 2008):
pIC50: −log10 of the molar value. Active and inactive are the calls of the source. The rule behind the calls is not given here.

Experiments:
D-aspartate oxidase = target: T1, D-aspartate oxidase (Homo sapiens, UniProt Q99489); experiment: Inhibition of human DDO
T1 sequence (Q99489 whole entry): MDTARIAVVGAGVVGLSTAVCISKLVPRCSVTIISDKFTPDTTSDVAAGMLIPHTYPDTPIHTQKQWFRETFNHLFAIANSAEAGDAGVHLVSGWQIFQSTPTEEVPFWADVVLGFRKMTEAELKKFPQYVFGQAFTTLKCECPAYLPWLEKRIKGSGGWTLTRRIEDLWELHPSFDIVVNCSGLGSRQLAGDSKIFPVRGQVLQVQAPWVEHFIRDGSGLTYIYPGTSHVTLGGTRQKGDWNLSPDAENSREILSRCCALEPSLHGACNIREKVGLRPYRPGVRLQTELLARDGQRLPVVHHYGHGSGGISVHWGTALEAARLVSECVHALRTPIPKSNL

D-amino-acid oxidase = D-amino-acid oxidase (Homo sapiens, UniProt P14920); experiment: Inhibition of human DAO
Chain of D-amino-acid oxidase (P14920 whole entry): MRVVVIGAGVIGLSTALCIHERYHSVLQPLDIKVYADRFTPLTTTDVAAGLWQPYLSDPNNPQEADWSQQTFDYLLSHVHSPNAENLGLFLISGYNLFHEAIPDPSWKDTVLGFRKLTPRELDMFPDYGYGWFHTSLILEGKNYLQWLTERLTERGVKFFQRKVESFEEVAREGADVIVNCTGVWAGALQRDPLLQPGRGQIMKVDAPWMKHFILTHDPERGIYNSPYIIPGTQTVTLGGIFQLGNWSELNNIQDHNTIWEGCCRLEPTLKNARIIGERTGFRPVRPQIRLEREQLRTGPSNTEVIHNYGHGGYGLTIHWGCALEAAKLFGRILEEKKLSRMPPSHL

Cytochrome P450 2D6 = Cytochrome P450 2D6 (Homo sapiens, UniProt P10635); experiment: Inhibition of CYP2D6; type: ADME
Chain of Cytochrome P450 2D6 (P10635 whole entry): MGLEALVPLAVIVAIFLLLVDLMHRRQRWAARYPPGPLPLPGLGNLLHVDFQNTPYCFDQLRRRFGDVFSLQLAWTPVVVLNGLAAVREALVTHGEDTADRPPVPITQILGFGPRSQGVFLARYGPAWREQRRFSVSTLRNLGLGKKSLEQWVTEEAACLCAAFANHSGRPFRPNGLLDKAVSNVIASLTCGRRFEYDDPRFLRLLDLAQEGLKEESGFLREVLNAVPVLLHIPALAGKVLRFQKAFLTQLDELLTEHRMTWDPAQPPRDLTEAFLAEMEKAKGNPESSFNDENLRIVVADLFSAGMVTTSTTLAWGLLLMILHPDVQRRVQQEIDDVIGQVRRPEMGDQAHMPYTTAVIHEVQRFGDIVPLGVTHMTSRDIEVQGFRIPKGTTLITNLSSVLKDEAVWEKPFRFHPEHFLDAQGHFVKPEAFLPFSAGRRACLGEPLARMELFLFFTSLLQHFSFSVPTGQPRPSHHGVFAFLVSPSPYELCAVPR

Cytochrome P450 3A4 = Cytochrome P450 3A4 (Homo sapiens, UniProt P08684); experiment: Inhibition of CYP3A4; type: ADME
Chain of Cytochrome P450 3A4 (P08684 whole entry): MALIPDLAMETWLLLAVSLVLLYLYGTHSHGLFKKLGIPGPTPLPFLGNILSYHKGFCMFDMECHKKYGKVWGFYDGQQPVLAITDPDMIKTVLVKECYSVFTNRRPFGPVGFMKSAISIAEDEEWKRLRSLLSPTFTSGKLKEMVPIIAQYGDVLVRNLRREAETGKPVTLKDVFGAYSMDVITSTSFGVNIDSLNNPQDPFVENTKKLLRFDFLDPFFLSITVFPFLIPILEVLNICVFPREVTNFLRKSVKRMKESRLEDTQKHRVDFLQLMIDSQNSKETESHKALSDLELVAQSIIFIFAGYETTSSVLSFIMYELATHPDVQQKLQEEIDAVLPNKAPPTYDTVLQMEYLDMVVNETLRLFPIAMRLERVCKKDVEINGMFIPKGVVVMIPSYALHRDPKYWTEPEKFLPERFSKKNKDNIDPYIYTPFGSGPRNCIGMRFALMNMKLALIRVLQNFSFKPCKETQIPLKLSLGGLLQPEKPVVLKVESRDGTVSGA

[1] = Inhibition of CYP3C9; type: ADME
Rattus norvegicus [2] = experiment: Ex vivo inhibition of DAO in ip dosed rat cerebellum; type: functional, organism-based
Procedure, shortened: (§1)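 Rats were given 25, 75 or 150 mg/kg ip. DAO enzyme activity was measured ex vivo in kidney and cerebellum at 1, 2 and 4 h after dosing and compared with vehicle-dosed rats. Time and treatment effects were tested by two-way ANOVA, with Bonferroni post tests for individual dose-versus-vehicle comparisons.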

Rattus norvegicus [3] = experiment: Ex vivo inhibition of DAO in rat cerebellum at 25 mg/kg, ip after 1 hr; type: functional, organism-based; parameters: dose 25 mg/kg; procedure, shortened: as §1
Rattus norvegicus [4] = experiment: Ex vivo inhibition of DAO in ip dosed rat kidney; type: functional, organism-based; procedure, shortened: as §1

SMILES | pIC50 (D-amino-acid oxidase) | further results
O=C(O)c1cc(Cl)c(Cl)o1 | 6.46 | pIC50 (D-aspartate oxidase): < 5.30
O=C(O)c1cc2ccsc2[nH]1 | 6.57 | –
Oc1noc2cc(Cl)ccc12 | – | pIC50 (D-aspartate oxidase): < 5.30
N#Cc1csc2cc(C(=O)O)[nH]c12 | 5.94 | –
Cc1oc2cc(C(=O)O)[nH]c2c1C | < 5.30 | –
O=C(O)c1cc2occ(Cl)c2[nH]1 | 5.85 | –
O=C(O)c1cc2occ(-c3cccc(Cl)c3)c2[nH]1 | < 5.30 | –
O=C(O)c1cc2ccccc2[nH]1 [INDOLE-2-CARBOXYLIC ACID] | 6.13 | pIC50 (D-aspartate oxidase): < 5.30
O=C(O)c1cc2ncsc2[nH]1 | 5.38 | –
O=C(O)c1cc2oc(-c3ccc(Cl)cc3Cl)cc2[nH]1 | < 5.30 | –
O=C(O)c1cc2occ(-c3ccc(Cl)cc3)c2[nH]1 | < 5.30 | –
O=C(O)c1cc2occ(-c3cccnc3)c2[nH]1 | < 5.30 | –
O=C(O)c1cc2sccc2[nH]1 | 6.61 | pIC50 (Cytochrome P450 2D6): < 5.00; pIC50 (Cytochrome P450 3A4): < 5.00; pIC50 [1]: < 5.00
O=C(O)c1cc2sc(Cl)cc2[nH]1 | < 5.30 | –
O=C(O)c1cc2ocnc2[nH]1 | < 5.30 | –
O=C(O)c1cc2[nH]ncc2[nH]1 | < 5.30 | –
O=C(O)c1cc2scnc2[nH]1 | 6.29 | –
O=C(O)c1cc2occ(CO)c2[nH]1 | < 5.30 | –
O=C(O)c1cc2occc2[nH]1 | – | Activity (Rattus norvegicus [2]): Active; pIC50 (Cytochrome P450 2D6): < 5.00; pIC50 (Cytochrome P450 3A4): < 5.00; Activity (Rattus norvegicus [3]): inactive; Activity (Rattus norvegicus [4]): Active; pIC50 [1]: < 5.00; pIC50 (D-aspartate oxidase): < 5.30
O=C(O)c1ccc[nH]1 | < 5.30 | –
O=C(O)c1cc2oc(-c3cccc(Cl)c3)cc2[nH]1 | < 5.30 | –
O=C(O)c1cc2oc(-c3ccc(Cl)cc3)cc2[nH]1 | < 5.30 | –
O=C(O)c1cc2oc(-c3ccccc3)cc2[nH]1 | < 5.30 | –
O=C(O)c1cc2oc(Cl)cc2[nH]1 | < 5.30 | –
